Assay outcomes deposited in PubChem by The Scripps Research Institute Molecular Screening Center.
CHRM4 PAM: potentiates acetylcholine response at human M4 receptor. activation, % at 3 µM. CHO-K1 hM4/Gqi5, Fluo-8 calcium fluorescence, ACh EC20; 0% = ACh EC20, 100% = maximal ACh. P08173. 360,000 tested, 0.4% active;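 active means activation above its plate's cutoff, the mean activation of sample wells plus 3 SD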
M5 PAM: positive allosteric modulators of human muscarinic M5 receptor; P08912; CHO-K1 hM5, Fluo-8 calcium, ACh EC20 PAM; 0% = ACh EC20, 100% = ACh EC100; activation, % at 3 µM; 360,000 tested, 0.3% active;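 active means activation above the run cutoff, the mean activation of all test compounds plus 3 SD, cut at about 18% in these data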
Target sequence (P08912 whole entry, looked up): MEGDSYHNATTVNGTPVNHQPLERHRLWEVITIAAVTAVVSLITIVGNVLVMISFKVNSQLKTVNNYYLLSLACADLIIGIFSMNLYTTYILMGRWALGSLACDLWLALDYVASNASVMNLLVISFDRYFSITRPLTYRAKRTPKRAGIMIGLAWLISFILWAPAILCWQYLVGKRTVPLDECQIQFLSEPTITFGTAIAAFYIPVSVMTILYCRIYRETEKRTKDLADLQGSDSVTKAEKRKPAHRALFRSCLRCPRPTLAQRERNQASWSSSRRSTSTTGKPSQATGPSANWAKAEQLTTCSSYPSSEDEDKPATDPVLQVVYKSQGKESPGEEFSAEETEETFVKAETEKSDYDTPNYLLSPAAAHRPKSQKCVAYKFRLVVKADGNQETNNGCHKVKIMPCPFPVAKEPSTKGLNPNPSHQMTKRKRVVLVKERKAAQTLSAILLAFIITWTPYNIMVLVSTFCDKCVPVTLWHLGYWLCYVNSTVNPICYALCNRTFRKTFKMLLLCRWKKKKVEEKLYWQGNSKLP
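Measured by: Fluo-8 calcium fluorescence; material: human M5 receptor in CHO-K1 cells; schedule: Post-acetylcholine fluorescence recording 140 s; benchmarks: low control EC20 acetylcholine (0%), high control EC100 acetylcholine (100%); read-out: Max/basal fluorescence ratio as % of EC20–EC100 ACh window; compound: single dose, 3 µM nominal final test concentration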
M5 ag: agonists of human muscarinic M5 receptor (CHRM5). 360,000 tested, 0.19% active. P08912. CHO-K1 hM5 cells, Fluo-8 calcium fluorescence; 0% DMSO wells, 100% maximal acetylcholine response. activation, % at 3 µM. AID 624037;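 active means activation above the run's mean over test compounds plus 3 SD, cut at about 23% in these data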;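 further: signal is peak over basal fluorescence ratio across the kinetic read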
CHRM5 antagonist: CHRM5 antagonism in calcium assay | CHO-hM5 cells, Fluo-8 calcium fluorescence, ACh EC80 | inhibition, % at 3 µM | AID 624040 | 360,000 tested, 0.59% active | P08912;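 active means inhibition above a per-plate cutoff, the mean of that plate's test compounds plus 3 SD, cut at about 27% in these data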
M4 antag: antagonists of human muscarinic M4 receptor (CHRM4); P08173; CHO-hM4 cells, ACh EC80, Fluo-8 calcium fluorescence; inhibition, % at 3 µM; 360,000 tested, 0.73% active;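 active means inhibition above its plate's cutoff, the mean inhibition of sample wells plus 3 SD, cut at about 27% in these data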
M4 ag: agonists of human muscarinic M4 receptor (CHRM4); P08173; CHO-K1 hM4/Gqi5, Fluo-8 calcium fluorescence; vehicle 0%, full acetylcholine response 100%; activation, % at 3 µM; 360,000 tested, 0.14% active;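 active means activation above the run mean over all test wells plus 3 SD, cut at about 32% in these data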;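 further: peak over basal fluorescence ratio per well then scaled between controls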
Hits are given with their value; – = inactive; ! = not active in a repeat. Rows were chosen to be rich in hits. Some 1.8% of all compounds tested hit in one or more screens of this group.

SMILES | CHRM4 PAM | M5 PAM | M5 ag | CHRM5 antagonist | M4 antag | M4 ag
CCCCOC(=O)C1=C(C)NC(=O)NC1c1ccc(OC)cc1 (stereo not given) | – | 18.1 | – | – | – | –
CC(C)OC(=O)n1c(=S)oc2ccccc21 | – | – | – | – | – | –
Cc1cccc(-c2ccc3c(c2)C2CC3CCN2)c1 (stereo not given) | – | – | – | – | – | –
COc1ccccc1NC(=O)CN1CCN(CC(=O)Nc2ccc(C)c(F)c2)CC1 | – | – | – | – | – | –
O=C(CCSc1nnc(-c2ccncc2)o1)Nc1ccccc1 | – | – | – | – | – | –
O=S1(=O)CC(N2CCC(c3ccccc3)CC2)CN1Cc1ccccc1 (stereo not given) | – | – | – | – | – | –
Cc1n[nH]c(=O)nc1NC(C)c1ccccc1 (stereo not given) | – | – | – | – | 28 | –
Cc1onc(-c2ccccc2Cl)c1C(=O)N1CCOC12CCCCC2 | 19 | – | – | – | – | –
COc1cc(-c2coc3c(C(=O)NCc4ccc(OC)c(OC)c4)cccc23)ccc1O | – | – | – | – | – | –
COc1ccc(-n2c(/C=C(\C)O)nc(=O)c3c(C)cc(C)nc32)cc1 | 34.3 | – | – | – | – | –
CCN(CC)CCN(C(=O)c1ccc2c(c1)OCCO2)c1nc2cc(C)cc(C)c2s1 | 18 | – | – | – | – | –
Cc1noc(C)c1COc1ccccc1C(=O)NCc1ccccc1Cl | – | – | – | 99 | – | –
CCCc1cc(C(=O)NNC(=S)NCc2ccccc2)cs1 | – | – | – | – | – | –
CCOC(=O)N1CCC(NC(=O)c2cc3c(-c4cccc(OC)c4)nn(C)c3s2)CC1 | 18.5 | – | – | – | – | –
CN(C)CCCN(C(=O)c1cccs1)c1nc(-c2ccccc2)cs1 | – | – | – | – | 28 | –
O=C(c1cccs1)N1CCN(C23CC4CC(CC(C4)C2)C3)CC1 | – | – | – | – | 40 | –
Cc1ccccc1Nc1c(-c2ccc(N3CCOCC3)cc2)nc2cnccn12 | – | – | – | – | – | –
CN(CC(=O)NCCc1ccc(S(N)(=O)=O)cc1)CC(=O)Nc1ccc(Cl)c(C(F)(F)F)c1 | 23 | – | – | – | – | –
CCOC(=O)/C=c1/s/c(=C/c2ccc3cc(OC)ccc3c2)c(=O)n1CC(=O)NCc1ccc2c(c1)OCO2 | – | – | 38.6 | 37.5 | – | –
NC(CCc1ccccc1)c1csc(Nc2nccc(C(F)(F)F)n2)n1 (stereo not given) | – | – | – | – | – | –
CN1CCN(Cc2nc3ccccc3c(=O)n2Cc2nc(-c3ccc4ccccc4c3)cs2)CC1 | 22! | – | – | – | – | –
CN(Cc1cnn(C)c1)C(=O)CC1C(=O)NCCN1Cc1cccc(Oc2ccccc2)c1 (stereo not given) | – | – | – | 32 | – | –
S=C(Nc1ccc(Cl)c(Cl)c1)NC1CCCCC1 | – | – | – | 29 | – | –
Cc1nn(C)c(Oc2cccc(Cl)c2)c1C(=O)Nc1ccc(F)cc1 | – | – | – | – | – | –
Fc1ccc(CNC(=S)Nc2ccc(Cl)cc2)cc1 | – | – | – | 31 | – | –
SMILES | CHRM4 PAM | M5 PAM | M5 ag | CHRM5 antagonist | M4 antag | M4 ag
CC(C)(C)S(=O)N1Cc2cc(C(=O)Nc3ccc(-c4ccccc4)cc3)nc(-c3cccc(-c4cc5ccccc5o4)c3)c2[C@@H]1CCO (stereo not given in full) | 21 | – | – | – | – | –
COCCN(C(=O)COC(=O)C12CC3CC(CC(Cl)(C3)C1)C2)c1c(N)n(Cc2ccccc2)c(=O)[nH]c1=O | 27 | – | – | – | – | –
CCc1ccccc1NC(=S)N(Cc1cccc(C)c1)c1cccnc1 | – | – | – | – | – | –
CCC(c1nnnn1-c1c(C)cccc1C)N1CCN(c2ccccn2)CC1 (stereo not given) | – | – | – | – | – | –
Cc1ccc(C(=O)NNC(=S)NC(=O)c2ccccc2)cc1 | – | – | 66 | 30 | 28 | 130
CCCn1nc(C(=O)OCC(=O)c2ccccc2)c2ccccc2c1=O | – | – | – | – | – | –
O=C(NCc1cccnc1)c1cccc2c1C(=O)N(Cc1cccnc1)C2 | – | 19 | – | – | – | –
Cc1cccc(-n2c(O)cnc2Nc2nc(C)cc(C)n2)c1 | – | – | – | 27.1 | – | –
Cc1cccc(N2C(=O)c3cccc4c(N(C)CCO)ccc(c34)C2=O)c1 | – | – | 42 | – | – | 38
COC(=O)N1C(=O)[C@](c2ccc(Cl)cc2)(C(C)C)N1C(=O)OC | – | – | – | – | – | –
CCCCC(=O)OCC(=O)C1(O)Cc2c(O)c3c(c(O)c2C(OC2CC(NC(=O)C(F)(F)F)C(O)C(C)O2)C1)C(=O)c1c(OC)cccc1C3=O (stereo not given) | – | – | 33.4 | 39.6 | – | –
CCOC(=O)c1c(-c2ccco2)csc1NC(=O)COC(=O)c1cnc(C)cn1 | – | – | – | – | – | –
CC#CC[N+](C)(C)CCCCCCCC | – | – | – | – | – | –
CC(Oc1ccc2c(-c3ccccc3)cc(=O)oc2c1)C(=O)N1CCOCC1 (stereo not given) | – | – | – | – | – | –
CCOC(=O)C1=CC[C@@H](c2ccccc2)N(S(=O)(=O)c2ccc(C)cc2)[C@H]1c1ccc(C#N)cc1 | – | – | – | – | – | –
CCc1ccc(NC(=O)CCCN2C(=O)C3CC=CCC3C2=O)cc1 (stereo not given) | – | – | – | 29 | – | –
COc1ccc(-c2nc3ccc(C)cn3c2CC2CCCCC2)cc1OC | – | – | – | – | – | –
COc1ccc(N2CCN(C(=O)COC(=O)/C=C/c3ccc(C(F)(F)F)cc3)CC2)cc1 | – | – | – | – | – | –
Cc1cc([N+](=O)[O-])ccc1NCc1ccccc1 | – | – | – | – | – | –
COCCNc1nc(-c2ccc(OC)cc2C)c2sc(-c3ccccc3)cc2n1 | – | – | – | – | – | –
COCCN1Cc2cccc(C(=O)Nc3ccc(S(=O)(=O)N4CCCCC4)cc3)c2C1=O | – | 25 | – | – | – | –
COC(=O)[C@@]1(Cc2ccccc2)[C@H]2C(=O)N(C)C(=O)[C@H]2[C@H]2CN=C(SCc3ccc(Cl)cc3)N21 | – | – | – | – | – | –
Cc1cc(C)n(-c2ccc(C(=O)Nc3cccc([N+](=O)[O-])c3)cc2)n1 | – | – | – | 27 | – | –
CC1CCCCN1C(C(=O)O)c1ccccc1 (stereo not given) | – | – | – | – | – | –
